Series [1] has as its system Rattus norvegicus. Put plainly: Compound was tested for anticonvulsant activity after Oral Administration into Rats by using MES screen test after 2h,dose 50 mg/kg; number of rats out of four which were protected. It counts as functional. Put shortly: (§1)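 Rats received the compound orally. […] Rats were tested in the MES screen at 0.25, 0.5, 1, 2 and 4 h. Each value is the number of rats protected out of 4. The test followed NINDS procedures.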

In series [2] the test system is Rattus norvegicus. Briefly: Compound was tested for anticonvulsant activity after Oral Administration into Rats by using MES screen test after 4h,dose 50 mg/kg; number of rats out of four which were protected. It counts as functional. Put shortly:
as §1

In series [3] the test system is Mus musculus. Put plainly: Compound was tested for toxicity after intraperitoneal injection into mice by using toxicity screen test after 4 hr. Particulars: in vivo, ip. It counts as organism-based. An outline of the steps: (§2)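 Mice injected intraperitoneally at 30, 100 and 300 mg/kg and examined 0.5 and 4 h afterwards. Each entry is the minimum dose giving activity (MES protection, scPTZ protection, or rotorod failure for neurotoxicity) in half or more of the mice. Activity is called absent if nothing occurs at 300 mg/kg.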

The test system of series [4] is Rattus norvegicus. Put plainly: Compound was tested for anticonvulsant activity after Oral Administration into Rats by using MES screen test after 1h,dose 50 mg/kg; number of rats out of four which were protected. It counts as functional. Put shortly:
as §1

The subject of series [5] is Mus musculus. Briefly: Anticonvulsant activity after intraperitoneal injection into mice by using MES screen test after 0.5 hr. It is filed as functional.
In series [6] the test system is Rattus norvegicus. Put plainly: Compound was tested for anticonvulsant activity after Oral Administration into Rats by using MES screen test after 0.5h,dose 50 mg/kg; number of rats out of four which were protected. It is filed as functional. An outline of the steps:
as §1

Series [7] in a line: Partition coefficient (logP). It counts as physicochemical. Particulars: octanol/water. Put shortly: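 Partition between 1-octanol and buffer at pH 7.4, with solutions prepared in 1-octanol before buffer is added. Quantified by UV, using λmax and ε values measured in 1-octanol.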
In series [8] the test system is Rattus norvegicus. Put plainly: Compound was tested for anticonvulsant activity after Oral Administration into Rats by using MES screen test after 0.25h,dose 50 mg/kg; No activity was demonstarted. It is filed as functional, organism-based. Set-up: dose 50 mg/kg. Put shortly:
as §1

For series [9], the system named is Mus musculus. Put plainly: Anticonvulsant activity after intraperitoneal injection into mice measured in a maximal electroshock scree (MES) screen. It is filed as functional. In general terms: Protection in the maximal electroshock model is a classic sign of anticonvulsant action.
Series [10] relates to Rattus norvegicus. Briefly: Compound was tested for anticonvulsant activity after Oral Administration into Rats by using MES screen test after 2h,dose 30 mg/kg; number of rats out of four which were protected. It is filed as functional. An outline of the steps:
as §1

In series [11] the test system is Rattus norvegicus. Briefly: Compound was tested for anticonvulsant activity after Oral Administration into Rats by using MES screen test after 1h,dose 30 mg/kg; number of rats out of four which were protected. It counts as functional. Put shortly:
as §1

Series [12] relates to Rattus norvegicus. Put plainly: Compound was tested for anticonvulsant activity after Oral Administration into Rats by using MES screen test after 4h,dose 30 mg/kg; number of rats out of four which were protected. It is filed as functional. An outline of the steps:
as §1

In series [13] the test system is Rattus norvegicus. Put plainly: Compound was tested for anticonvulsant activity after Oral Administration into Rats by using MES screen test after 0.5h,dose 30 mg/kg; No activity was demonstarted. Set-up: dose 30 mg/kg. It is filed as functional, organism-based. An outline of the steps: as §1
The subject of series [14] is Rattus norvegicus. Briefly: Compound was tested for anticonvulsant activity after Oral Administration into Rats by using MES screen test after 0.25h,dose 30 mg/kg; No activity was demonstarted. It is filed as functional, organism-based. Set-up: dose 30 mg/kg. Put shortly:
as §1

Series [15] deals with Mus musculus. Put plainly: Toxicity after intraperitoneal injection into mice by using toxicity screen test after 0.5 hr. It is filed as organism-based. Particulars: in vivo, ip. An outline of the steps:
as §2

The subject of series [16] is Rattus norvegicus. Briefly: Compound was tested for anticonvulsant activity after Oral Administration into Rats by using MES screen test after 4h,dose 12.50 mg/kg; number of rats out of four which were protected. It counts as functional. Particulars: dose 12.5 mg/kg. An outline of the steps:
as §1

Series [17] concerns Rattus norvegicus. Put plainly: Compound was tested for anticonvulsant activity after Oral Administration into Rats by using MES screen test after 2h,dose 12.5 mg/kg; No activity was demonstarted. It is filed as functional, organism-based. Also on record: dose 12.5 mg/kg. An outline of the steps: as §1
In series [18] the test system is Rattus norvegicus. Briefly: Compound was tested for anticonvulsant activity after Oral Administration into Rats by using MES screen test after 1h,dose 12.5 mg/kg; number of rats out of four which were protected. It counts as functional. Put shortly:
as §1

The subject of series [19] is Rattus norvegicus. Put plainly: Compound was tested for anticonvulsant activity after Oral Administration into Rats by using MES screen test after 0.25h,dose 12.5 mg/kg; No activity was demonstarted. It counts as functional, organism-based. Also on record: dose 12.5 mg/kg. An outline of the steps: as §1
Series [20] deals with Rattus norvegicus. Briefly: Compound was tested for anticonvulsant activity after Oral Administration into Rats by using MES screen test after 0.5h,dose 12.5 mg/kg; No activity was demonstarted. It counts as functional, organism-based. Set-up: dose 12.5 mg/kg. Put shortly:
as §1

The subject of series [21] is Rattus norvegicus. Briefly: Compound was tested for anticonvulsant activity after Oral Administration into Rats by using MES screen test after 2h,dose 12.5 mg/kg; number of rats out of four which were protected. It counts as functional. An outline of the steps:
as §1

Series [22] relates to Mus musculus. Put plainly: Anticonvulsant activity after intraperitoneal injection into mice by using scPTZ screen test after 4 hr. It is filed as functional.
The test system of series [23] is Mus musculus. Put plainly: Anticonvulsant activity after intraperitoneal injection into mice by using scPTZ screen after 0.5 hr. It is filed as functional.
Series [24] deals with Rattus norvegicus. Put plainly: Compound was tested for anticonvulsant activity after Oral Administration into rat by using MES screen test after 2 hr. It is filed as functional. An outline of the steps: (§3)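 Rats dosed orally, typically at 50 mg/kg first, then mostly 12.5 mg/kg (some compounds at 30 mg/kg), and tested by maximal electroshock. Four rats per compound, scored at 0.25, 0.5, 1, 2 and 4 h as the number of rats protected out of 4.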

Series [25] deals with Rattus norvegicus. Put plainly: Compound was tested for anticonvulsant activity after Oral Administration into Rats by using MES screen test after 4h,dose 12.5 mg/kg; number of rats out of four which were protected. It counts as functional. An outline of the steps:
as §1

The nature of series [26]: Compound was tested for toxicity after oral administration in rat by using neurotoxicity screen test after 0.25-24 hr. It is filed as organism-based. The settings on record: in vivo. An outline of the steps: (§4)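 Rat neurotoxicity after oral dosing, observed at 0.25, 0.5, 1, 2, 4, 6, 8 and 24 h (8 h omitted for one compound).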
A short description of series [27]: Protection index = TD50/ED50 (MES). It counts as ADME, organism-based. The settings on record: rat, in vivo; read-out: PI.
For series [28], the system named is Rattus norvegicus. Briefly: Anticonvulsant activity after oral administration into rats. It counts as functional. Set-up: concentration or dose not given beside the values.
The subject of series [29] is Rattus norvegicus. Briefly: Compound was tested for anticonvulsant activity after Oral Administration into Rats by using MES screen test after 1h,dose 12.5 mg/kg; No activity was demonstarted. It is filed as functional, organism-based. Set-up: dose 12.5 mg/kg. Put shortly: as §1
Series [30] is described as follows: Compound was tested for toxicity after oral administration in rat by using neurotoxicity screen test after 2 hr. The settings on record: in vivo. It counts as organism-based. Put shortly: as §4
Series [31] concerns Rattus norvegicus. Briefly: Compound was tested for anticonvulsant activity after Oral Administration into rat by using MES screen test after 4 hr. It is filed as functional. Put shortly:
as §3

The values that follow come from ChEMBL document CHEMBL1129428 (J Med Chem, 1996).

A value given as a limit tells only on which side of the number the result lay.

In general, logP refers to a log measure of how a compound divides between an organic and an aqueous phase. Regarding `COc1ccc(Oc2ccc(/C=N/NC(N)=O)cc2)cc1`, the Activity with Rattus norvegicus [1] is 4; with Rattus norvegicus [2], 4; with Rattus norvegicus [4] it was 4; in the series with Rattus norvegicus [6] it was 4; in the series on Rattus norvegicus [8], “No activity”. Besides, the values for the Dose with Mus musculus [3], in the series on Mus musculus [5] and with Mus musculus [9] were 300 mg/kg, 100 mg/kg and 100 mg/kg, respectively. The molecule also registered a lipophilicity (logP) in series [7] of 1.29.

In the case of `NC(=O)N/N=C\c1ccccc1Oc1ccc(F)cc1`, the Activity with Rattus norvegicus [10] was 2; with Rattus norvegicus [11], 1; in the series with Rattus norvegicus [12], 1; in the series on Rattus norvegicus [13], “No activity”; in the series on Rattus norvegicus [14], “No activity”.

For the molecule `CC/C(=N/NC(N)=O)c1ccc(Sc2ccc(F)cc2)cc1`, the Activity was 3 in the series on Rattus norvegicus [10]; 2 in the series with Rattus norvegicus [11]; 3 with Rattus norvegicus [12]; “No activity” in the series with Rattus norvegicus [13]; “No activity” in the series on Rattus norvegicus [14]. Also, the Dose in the series on Mus musculus [3] was determined as 100 mg/kg; with Mus musculus [5], 30 mg/kg; in the series on Mus musculus [15], 100 mg/kg; with Mus musculus [9], 100 mg/kg.

Take `Cc1cccc(Oc2ccc(/C=N/NC(N)=O)cc2)c1C`: the Activity in the series with Rattus norvegicus [16] was 1; in the series with Rattus norvegicus [17], “No activity”; in the series with Rattus norvegicus [18], 1; in the series with Rattus norvegicus [19], “No activity”; in the series on Rattus norvegicus [20], “No activity”. Also, in the series on Mus musculus [9], the Dose is 100 mg/kg.

By ED50 is commonly meant the dose at which the effect has come halfway, by size or by number of responders. By TD50 is commonly meant the 50% point of the dose-response relation for the toxic effect studied. For the molecule `Cc1ccccc1Oc1ccc(/C=N/NC(N)=O)cc1`, the Activity with Rattus norvegicus [21] is 4; in the series with Rattus norvegicus [18], 3; in the series on Rattus norvegicus [25] it was 4; with Rattus norvegicus [19], “No activity”; in the series on Rattus norvegicus [28], 4. Moreover, the Dose with Mus musculus [3] was found to be 300 mg/kg; in the series with Mus musculus [22], 100 mg/kg; with Mus musculus [23], 100 mg/kg; in the series on Mus musculus [5], 30 mg/kg; with Mus musculus [15] it was 300 mg/kg; in the series with Mus musculus [9], 100 mg/kg. For the same molecule, the 50% effect level in the series on Rattus norvegicus [24] (ED50) was put at a dose of 5.65 mg/kg. The molecule further yielded a TD50 in series [26] of over 500 mg/kg. The selectivity ratio in series [27] was over 88.

For the molecule `CCCCOc1ccc(Oc2ccc(/C=N/NC(N)=O)cc2)cc1`, the Activity result was “No activity” in the series with Rattus norvegicus [29]; “No activity” in the series with Rattus norvegicus [17]; 2 in the series with Rattus norvegicus [25]; “No activity” with Rattus norvegicus [19]; “No activity” in the series on Rattus norvegicus [20]. The Dose worked out at 300 mg/kg with Mus musculus [3]; 300 mg/kg in the series with Mus musculus [22]; 300 mg/kg with Mus musculus [23]; 300 mg/kg in the series on Mus musculus [5]; 300 mg/kg with Mus musculus [15]; 100 mg/kg in the series with Mus musculus [9]. This molecule also displayed a TD50 at 2 h in [30] of over 100 mg/kg. The molecule further gave a median effective dose (ED50) in the series on Rattus norvegicus [31] of 45.8 mg/kg. The selectivity ratio in series [27] was over 2.18.
